Each block holds one molecule with its values, some of them ahead of it.
Tests used:
MDA-MB-231 = assay: MTT cytotoxicity, MDA-MB-231; type: cell-based; conditions: Homo sapiens, MDA-MB-231, read-out: Cytotoxic activity IC50, MDA-MB-231
PC-3 = assay: MTT cytotoxicity, PC-3; type: cell-based, human; conditions: for IC50: read-out: Cytotoxic activity IC50, PC-3, MTT, mean ± SD of three experiments; for fold superior to IC50 of the erlotinib, PC-3: PC-3 cell line, vs erlotinib
PI3Kβ (p110β/p85α) = PI3Kβ (p110β/p85α) (Homo sapiens, UniProt P42338); assay: PI3Kβ Assay Kit; type: biochemical
PI3Kβ (p110β/p85α), sequence (P42338 whole entry): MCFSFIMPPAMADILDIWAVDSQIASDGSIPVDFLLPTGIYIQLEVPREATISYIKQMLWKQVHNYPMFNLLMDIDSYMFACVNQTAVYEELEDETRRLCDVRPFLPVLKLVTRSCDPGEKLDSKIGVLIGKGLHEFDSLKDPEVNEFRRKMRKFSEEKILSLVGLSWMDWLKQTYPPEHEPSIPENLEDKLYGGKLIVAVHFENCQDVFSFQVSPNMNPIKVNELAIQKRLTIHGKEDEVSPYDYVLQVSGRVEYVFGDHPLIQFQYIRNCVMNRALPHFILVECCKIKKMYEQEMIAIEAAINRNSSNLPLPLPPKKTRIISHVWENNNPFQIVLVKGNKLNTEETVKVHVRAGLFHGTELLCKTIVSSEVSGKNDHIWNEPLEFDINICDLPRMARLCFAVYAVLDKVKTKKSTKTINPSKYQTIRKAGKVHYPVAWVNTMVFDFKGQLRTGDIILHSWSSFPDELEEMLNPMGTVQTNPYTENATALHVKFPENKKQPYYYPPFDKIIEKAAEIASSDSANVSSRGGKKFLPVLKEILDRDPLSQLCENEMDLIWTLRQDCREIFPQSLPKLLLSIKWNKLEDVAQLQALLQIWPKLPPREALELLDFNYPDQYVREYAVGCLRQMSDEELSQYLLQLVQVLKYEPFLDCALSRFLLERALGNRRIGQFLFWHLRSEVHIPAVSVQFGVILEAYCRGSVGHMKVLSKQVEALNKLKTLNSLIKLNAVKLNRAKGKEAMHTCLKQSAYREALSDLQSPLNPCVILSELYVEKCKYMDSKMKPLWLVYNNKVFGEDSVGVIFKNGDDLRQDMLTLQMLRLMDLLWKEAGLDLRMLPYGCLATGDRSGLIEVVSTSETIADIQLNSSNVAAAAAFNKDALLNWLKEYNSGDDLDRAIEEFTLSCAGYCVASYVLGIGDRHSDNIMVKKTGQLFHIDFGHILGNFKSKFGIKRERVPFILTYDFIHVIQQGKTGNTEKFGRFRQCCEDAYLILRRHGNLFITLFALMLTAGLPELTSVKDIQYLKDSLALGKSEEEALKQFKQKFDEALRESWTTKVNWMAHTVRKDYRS
PI3Kβ (p110β/p85α), sequence (P27986 whole entry partner): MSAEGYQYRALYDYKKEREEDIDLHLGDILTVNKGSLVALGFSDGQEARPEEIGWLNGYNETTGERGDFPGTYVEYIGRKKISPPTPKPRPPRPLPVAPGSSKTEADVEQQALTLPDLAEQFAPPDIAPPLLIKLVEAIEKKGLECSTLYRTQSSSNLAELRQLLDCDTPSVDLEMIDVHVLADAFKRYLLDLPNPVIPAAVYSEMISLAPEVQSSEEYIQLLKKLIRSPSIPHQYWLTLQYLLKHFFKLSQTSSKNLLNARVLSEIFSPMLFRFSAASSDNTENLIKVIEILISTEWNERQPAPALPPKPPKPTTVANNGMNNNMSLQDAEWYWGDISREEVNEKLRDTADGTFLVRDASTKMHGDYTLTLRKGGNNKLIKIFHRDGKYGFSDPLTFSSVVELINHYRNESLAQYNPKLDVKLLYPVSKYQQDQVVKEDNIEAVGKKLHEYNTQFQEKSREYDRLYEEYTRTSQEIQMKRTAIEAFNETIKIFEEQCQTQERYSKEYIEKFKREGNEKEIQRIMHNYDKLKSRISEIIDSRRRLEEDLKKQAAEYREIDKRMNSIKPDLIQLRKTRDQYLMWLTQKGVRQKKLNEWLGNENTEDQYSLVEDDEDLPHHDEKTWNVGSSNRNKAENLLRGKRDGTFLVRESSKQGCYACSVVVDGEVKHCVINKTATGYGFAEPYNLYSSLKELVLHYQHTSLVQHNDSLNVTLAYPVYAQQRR

HCT-116 = assay: MTT cytotoxicity, HCT-116; type: cell-based; conditions: Homo sapiens, HCT-116, read-out: Cytotoxic activity IC50, HCT-116
HEPG-2 = assay: MTT cytotoxicity, HEPG-2; type: cell-based, human; conditions: for IC50: Homo sapiens, HepG2, read-out: Cytotoxic activity IC50, HEPG-2
[1] = MTT cytotoxicity, normal prostate epithelial cells; type: cell-based; conditions: human, HPrEC normal primary prostate epithelial cells
EGFR = EGFR (Homo sapiens, UniProt P00533); assay: EGFR Kinase Assay Kit; type: biochemical
PI3Kα = PI3Kα (Homo sapiens, UniProt P42336); assay: PI3K isoform ELISA kit, PI3Kα; type: biochemical; conditions: mean ± SD of three experiments
PI3Kα, sequence (P42336 whole entry, canonical isoform): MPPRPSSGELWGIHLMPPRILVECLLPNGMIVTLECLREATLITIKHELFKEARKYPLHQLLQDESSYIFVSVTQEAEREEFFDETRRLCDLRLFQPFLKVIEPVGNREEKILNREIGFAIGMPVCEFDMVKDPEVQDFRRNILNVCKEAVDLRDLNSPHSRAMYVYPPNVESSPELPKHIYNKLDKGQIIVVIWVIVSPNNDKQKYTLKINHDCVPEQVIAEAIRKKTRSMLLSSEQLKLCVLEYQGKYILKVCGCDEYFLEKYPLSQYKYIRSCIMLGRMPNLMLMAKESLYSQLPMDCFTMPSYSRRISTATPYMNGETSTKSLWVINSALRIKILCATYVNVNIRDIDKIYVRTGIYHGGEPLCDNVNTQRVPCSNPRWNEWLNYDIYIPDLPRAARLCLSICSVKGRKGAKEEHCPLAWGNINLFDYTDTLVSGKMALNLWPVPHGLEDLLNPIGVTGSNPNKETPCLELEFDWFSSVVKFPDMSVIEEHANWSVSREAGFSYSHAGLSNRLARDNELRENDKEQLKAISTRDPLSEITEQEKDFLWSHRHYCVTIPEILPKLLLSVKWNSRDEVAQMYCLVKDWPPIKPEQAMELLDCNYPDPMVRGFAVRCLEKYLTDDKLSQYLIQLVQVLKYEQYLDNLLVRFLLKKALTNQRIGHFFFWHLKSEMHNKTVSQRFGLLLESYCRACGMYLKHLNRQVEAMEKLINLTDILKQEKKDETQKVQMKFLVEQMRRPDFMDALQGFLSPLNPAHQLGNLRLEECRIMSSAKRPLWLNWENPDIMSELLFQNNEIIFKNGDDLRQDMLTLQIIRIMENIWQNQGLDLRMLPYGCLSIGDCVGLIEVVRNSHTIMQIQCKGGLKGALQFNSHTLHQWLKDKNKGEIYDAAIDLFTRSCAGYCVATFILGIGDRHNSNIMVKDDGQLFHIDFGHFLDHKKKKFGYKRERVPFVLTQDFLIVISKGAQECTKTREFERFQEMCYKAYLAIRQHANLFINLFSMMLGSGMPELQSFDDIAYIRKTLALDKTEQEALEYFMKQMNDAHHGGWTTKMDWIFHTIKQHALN
PI3Kα, sequence (P27986 whole entry partner, canonical isoform): as the sequence (P27986 whole entry partner) above

PI3Kγ = PI3Kγ (Homo sapiens, UniProt P48736); assay: PI3K isoform ELISA kit, PI3Kγ; type: biochemical
PI3Kγ, sequence (P48736 whole entry, canonical isoform): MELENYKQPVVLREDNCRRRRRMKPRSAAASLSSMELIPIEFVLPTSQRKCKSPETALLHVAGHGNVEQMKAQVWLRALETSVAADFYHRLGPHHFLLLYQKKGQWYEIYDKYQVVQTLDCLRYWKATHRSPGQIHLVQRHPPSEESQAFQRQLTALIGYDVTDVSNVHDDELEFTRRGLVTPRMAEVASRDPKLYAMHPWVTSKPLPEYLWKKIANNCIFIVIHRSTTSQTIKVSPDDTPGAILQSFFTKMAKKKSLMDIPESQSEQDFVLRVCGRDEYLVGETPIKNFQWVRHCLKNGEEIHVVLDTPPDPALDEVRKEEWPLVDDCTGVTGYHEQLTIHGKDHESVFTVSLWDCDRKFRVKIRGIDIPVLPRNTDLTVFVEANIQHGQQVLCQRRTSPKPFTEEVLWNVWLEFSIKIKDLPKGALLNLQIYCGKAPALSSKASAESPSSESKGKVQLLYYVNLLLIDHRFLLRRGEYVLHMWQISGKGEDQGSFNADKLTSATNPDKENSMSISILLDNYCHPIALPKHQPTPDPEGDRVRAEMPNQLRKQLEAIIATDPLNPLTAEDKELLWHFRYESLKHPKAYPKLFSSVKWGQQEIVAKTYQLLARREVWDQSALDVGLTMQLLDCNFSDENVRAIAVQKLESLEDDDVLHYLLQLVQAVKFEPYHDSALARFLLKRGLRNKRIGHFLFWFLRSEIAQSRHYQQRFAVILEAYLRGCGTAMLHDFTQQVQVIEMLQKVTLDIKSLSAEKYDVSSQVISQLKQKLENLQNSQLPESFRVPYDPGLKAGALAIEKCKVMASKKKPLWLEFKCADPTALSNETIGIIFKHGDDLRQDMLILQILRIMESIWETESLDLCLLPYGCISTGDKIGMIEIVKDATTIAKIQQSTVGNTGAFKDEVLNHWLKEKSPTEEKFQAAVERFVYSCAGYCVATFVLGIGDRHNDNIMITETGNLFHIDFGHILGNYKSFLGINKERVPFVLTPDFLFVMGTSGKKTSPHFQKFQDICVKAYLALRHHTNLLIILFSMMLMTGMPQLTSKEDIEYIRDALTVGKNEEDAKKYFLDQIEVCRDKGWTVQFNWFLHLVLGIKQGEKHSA

PI3Kδ = PI3Kδ (Homo sapiens, UniProt O00329); assay: PI3K isoform ELISA kit, PI3Kδ; type: biochemical
PI3Kδ, sequence (O00329 whole entry, canonical isoform): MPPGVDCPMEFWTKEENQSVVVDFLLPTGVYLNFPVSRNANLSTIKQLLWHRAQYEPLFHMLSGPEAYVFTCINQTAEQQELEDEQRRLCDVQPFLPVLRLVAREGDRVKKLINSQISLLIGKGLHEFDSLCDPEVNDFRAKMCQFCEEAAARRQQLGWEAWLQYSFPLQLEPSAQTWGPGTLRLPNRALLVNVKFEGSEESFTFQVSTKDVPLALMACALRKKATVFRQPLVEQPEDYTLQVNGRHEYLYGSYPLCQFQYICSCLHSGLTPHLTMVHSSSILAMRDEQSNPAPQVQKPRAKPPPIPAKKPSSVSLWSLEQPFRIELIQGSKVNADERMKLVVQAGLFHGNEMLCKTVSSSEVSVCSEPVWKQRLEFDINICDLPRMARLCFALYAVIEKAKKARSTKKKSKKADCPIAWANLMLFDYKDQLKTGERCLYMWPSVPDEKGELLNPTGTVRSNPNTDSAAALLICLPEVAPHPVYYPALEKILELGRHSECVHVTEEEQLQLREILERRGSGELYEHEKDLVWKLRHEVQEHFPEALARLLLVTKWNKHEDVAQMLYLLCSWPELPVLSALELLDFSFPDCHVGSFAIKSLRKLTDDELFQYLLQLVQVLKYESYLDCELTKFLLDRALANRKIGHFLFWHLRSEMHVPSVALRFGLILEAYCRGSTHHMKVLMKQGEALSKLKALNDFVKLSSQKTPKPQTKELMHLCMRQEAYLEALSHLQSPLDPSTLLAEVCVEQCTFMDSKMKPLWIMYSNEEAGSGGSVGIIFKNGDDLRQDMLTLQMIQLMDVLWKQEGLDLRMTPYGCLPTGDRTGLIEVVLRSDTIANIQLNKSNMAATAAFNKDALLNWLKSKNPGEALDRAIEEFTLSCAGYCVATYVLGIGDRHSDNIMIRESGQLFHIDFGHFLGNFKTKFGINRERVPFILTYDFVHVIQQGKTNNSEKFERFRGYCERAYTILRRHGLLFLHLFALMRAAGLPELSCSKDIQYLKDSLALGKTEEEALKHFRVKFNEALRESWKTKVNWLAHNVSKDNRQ
PI3Kδ, sequence (P27986 whole entry partner, canonical isoform): as the sequence (P27986 whole entry partner) above

AKT = assay: RT-qPCR gene expression of AKT in PC-3 cells; type: cell-based, human; conditions: PC-3 cells treated at IC50 3.56 µM, compared to untreated cells
In short: (§1)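 Control and treated cells (1×10^5) were trypsinised, spun at 5000 rpm and washed in PBS. Total RNA was isolated and cDNA synthesised. Gene-specific mRNA was measured by qPCR with IDT-designed primers, with a GAPDH primer pair included. Expression was given relative to untreated control cells.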

m-TOR = assay: RT-qPCR gene expression of m-TOR in PC-3 cells; type: cell-based, human; conditions: PC-3 cells treated at IC50 3.56 µM, compared to untreated cells
In short: as §1

P53 = assay: RT-qPCR gene expression of P53 in PC-3 cells; type: cell-based, human; conditions: PC-3 cells treated at IC50, vs untreated PC-3
In short: as §1

BAX = assay: RT-qPCR gene expression of BAX in PC-3 cells; type: cell-based, human; conditions: PC-3 cells treated at IC50, vs untreated PC-3
In short: as §1

BCl-2 = assay: RT-qPCR gene expression of BCl-2 in PC-3 cells; type: cell-based, human; conditions: PC-3 cells treated at IC50, vs untreated PC-3
In short: as §1

caspase 3 = assay: RT-qPCR gene expression of caspase 3 in PC-3 cells; type: cell-based, human; conditions: PC-3 cells treated at IC50, vs untreated PC-3
In short: as §1

caspase 8 = assay: RT-qPCR gene expression of caspase 8 in PC-3 cells; type: cell-based, human; conditions: PC-3 cells treated at IC50, vs untreated PC-3
In short: as §1

PC-3 cells [2] = assay: Cell cycle analysis; type: cell-based, human; conditions: compound at IC50, 24 h
PC-3 cells [3] = assay: Annexin V/propidium iodide staining for apoptosis; type: cell-based, human

Molecule: C=CCOc1ccc2c(C)c(CC)c(=O)oc2c1C [Compound 9d, 7-(Allyloxy)-3-ethyl-4,8-dimethyl-2H-chromen-2-one]
- IC50 (MDA-MB-231): > 50 µM

- IC50 (PI3Kβ (p110β/p85α)): 0.992 µM
Molecule: Cc1c(Cc2ccccc2)c(=O)oc2c(C)c(OCC(=O)NN=Cc3ccc([N+](=O)[O-])cc3)ccc12 [Compound 4e, 2-((3-Benzyl-4,8-dimethyl-2-oxo-2H-chromen-7-yl)oxy)-N'-(4-nitrobenzylidene)acetohydrazide]
- IC50 (MDA-MB-231): 24.3 ± 2.28 µM
- IC50 (PC-3): 23.1 ± 1.2 µM

Molecule: C#Cc1cccc(Nc2ncnc3cc(OCCOC)c(OCCOC)cc23)c1 [Erlotinib, erlotinib, reference compound]
- IC50 (MDA-MB-231): 11.1 ± 1.11 µM
- IC50 (HCT-116): 17.8 ± 1.15 µM
- IC50 (HEPG-2): 22.1 ± 0.46 µM
- IC50 [1]: 63.5 ± 5.56 µM

Molecule: Cc1c(Cc2ccccc2)c(=O)oc2c(C)c(OCC(=O)NN=Cc3ccc(Cl)cc3)ccc12 [Compound 4d, 2-((3-Benzyl-4,8-dimethyl-2-oxo-2H-chromen-7-yl)oxy)-N'-(4-chlorobenzylidene)acetohydrazide]
- IC50 (MDA-MB-231): > 50 µM

Molecule: 7-((amino-5-(isopropylthio)-4H-1,2,4-triazol-3-yl)methoxy)-3-ethyl-4,8-dimethyl-2H-chromen-2-one [Compound 8]
- IC50 (PC-3): > 50 µM

Molecule: C=CCNC(=S)NNC(=O)COc1ccc2c(C)c(CC)c(=O)oc2c1C [Compound 6b, N-Allyl-2-(2-((3-ethyl-4,8-dimethyl-2-oxo-2H-chromen-7-yl)oxy)acetyl)hydrazine-1-carbothioamide]
- IC50 (MDA-MB-231): > 50 µM

Molecule: CCOc1ccc2c(C)c(CC)c(=O)oc2c1C [Compound 9a, 7-Ethoxy-3-ethyl-4,8-dimethyl-2H-chromen-2-one]
- IC50 (MDA-MB-231): > 50 µM

Molecule: CCCOc1ccc2c(C)c(CC)c(=O)oc2c1C [Compound 9b, 3-Ethyl-4,8-dimethyl-7-propoxy-2H-chromen-2-one]
- IC50 (MDA-MB-231): > 50 µM

- IC50 (PI3Kβ (p110β/p85α)): 0.792 µM
Molecule: CCc1c(C)c2ccc(OCC(=O)NN=Cc3ccc([N+](=O)[O-])cc3)cc2oc1=O [Compound 4a, 2-((3-Ethyl-4-methyl-2-oxo-2H-chromen-7-yl)oxy)-N'-(4-nitrobenzylidene) acetohydrazide]
- IC50 (MDA-MB-231): 23.6 ± 0.36 µM
- fold superior to IC50 of the erlotinib, PC-3 (PC-3): 1.2 fold

Molecule: CCc1c(C)c2ccc(OCc3nnc(S)n3N)c(C)c2oc1=O [Compound 7, 7-((4-amino-5-mercapto-4H-1,2,4-triazol-3-yl)methoxy)-3-ethyl-4,8-dimethyl-2H-chromen-2-one]
- IC50 (MDA-MB-231): > 50 µM

Molecule: CCc1c(C)c2ccc(OCC(=O)NNC(=S)Nc3ccccc3)c(C)c2oc1=O [Compound 6c, 2-(2-((3-Ethyl-4,8-dimethyl-2-oxo-2H-chromen-7-yl)oxy)acetyl)-N-phenylhydrazine-1-carbothioamide]
- IC50 (MDA-MB-231): > 50 µM

Molecule: Cc1c(Cc2ccccc2)c(=O)oc2c(C)c(OCC(=O)NN=Cc3ccco3)ccc12 [Compound 4b, 2-((3-Benzyl-4,8-dimethyl-2-oxo-2H-chromen-7-yl)oxy)-N'-(furan-2-ylmethylene)acetohydrazide]
- IC50 (MDA-MB-231): 11.8 ± 0.98 µM
- fold superior to IC50 of the erlotinib, PC-3 (PC-3): 1.36 fold

Molecule: CCc1c(C)c2ccc(OCC=Cc3ccccc3)c(C)c2oc1=O [Compound 9e, 7-(Cinnamyloxy)-3-ethyl-4,8-dimethyl-2H-chromen-2-one]
- IC50 (MDA-MB-231): > 50 µM

- IC50 (EGFR): 0.181 µM
- IC50 (PI3Kβ (p110β/p85α)): 0.261 µM
- PI3Kβ inhibitory activity relative to LY294002 (PI3Kβ (p110β/p85α); vs LY294002 as reference PI3Kβ inhibitor): twofold
- IC50 (PI3Kα): 2.89 ± 0.33 µM
- IC50 (PI3Kγ): 5.04 ± 0.21 µM
- IC50 (PI3Kδ): 5.49 ± 0.29 µM
Molecule: CC(=NNC(=O)COc1ccc2c(C)c(Cc3ccccc3)c(=O)oc2c1C)c1ccc(Br)cc1 [Compound 5, 2-((3-benzyl-4,8-dimethyl-2-oxo-2H-chromen-7-yl)oxy)-N'-(1-(4-bromophenyl)ethylidene)acetohydrazide]
- IC50 (MDA-MB-231): 46.3 ± 2.7 µM
- fold superior to IC50 of the erlotinib, PC-3 (PC-3): 3.45 fold
- IC50 (HCT-116): 19.8 ± 0.55 µM
- cytotoxic activity times higher than erlotinib, HEPG-2 (HEPG-2; HEPG-2 cell line, vs erlotinib): 1.5 times
- IC50 (HEPG-2): 14.2 ± 1.2 µM
- IC50 [1]: 95.5 ± 1.3 µM
- downregulation of AKT gene expression (AKT): 2.5 fold
- downregulation of m-TOR gene expression (m-TOR): 2.6 fold
- induced expression of P53 gene (P53): 3.83 fold
- expression of BAX gene (BAX): 5.6 fold
- downregulation of BCl-2 gene (BCl-2): 0.30 fold
- upregulation of caspase 3 gene (caspase 3): 5.40 fold
- upregulation of caspase 8 gene (caspase 8): 2.96 fold
- percentage of cells in G1 phase (PC-3 cells [2]): 52.09%
- percentage of cells in G2/M phase (PC-3 cells [2]): 5.8%
- percentage of cells in S phase (PC-3 cells [2]): 42.11%
- proportion of early apoptotic cells (PC-3 cells [3]; compound at IC50, lower right quadrant): 22.62%
- proportion of late apoptotic cells (PC-3 cells [3]; compound at IC50, upper right quadrant): 13.33%

- IC50 (PI3Kδ): 7.42 ± 0.36 µM
Molecule: O=c1cc(N2CCOCC2)oc2c(-c3ccccc3)cccc12 [LY294002, reference compound]

Molecule: CCNC(=S)NNC(=O)COc1ccc2c(C)c(CC)c(=O)oc2c1C [Compound 6a, N-Ethyl-2-(2-((3-ethyl-4,8-dimethyl-2-oxo-2H-chromen-7-yl)oxy)acetyl)hydrazine-1-carbothioamide]
- IC50 (MDA-MB-231): > 50 µM

Molecule: Cc1c(Cc2ccccc2)c(=O)oc2c(C)c(OCC(=O)NN=Cc3ccccc3)ccc12 [Compound 4c, 2-((3-Benzyl-4,8-dimethyl-2-oxo-2H-chromen-7-yl)oxy)-N'-benzylideneacetohydrazide]
- IC50 (MDA-MB-231): 8.5 ± 0.85 µM

Source: PMC10866054 (Journal of Enzyme Inhibition and Medicinal Chemistry, 2024)
